# Published values collected from several papers.
# Protocols differ between the studies behind these lines.
# Effect on: enzyme activity
# Mode: inhibitor
# CDK2: Cyclin-dependent kinase 2 (CDK2, Homo sapiens, UniProt P24941)
# CDK2 with cyclin A: Cyclin-dependent kinase 2, with cyclin A (CDK2, Homo sapiens, UniProt P24941)
SMILES,target,method,tested at,inhibition
CN(c1ncccc1CNc1nc(Nc2ccc3c(c2)CC(=O)N3)ncc1C(F)(F)F)S(C)(=O)=O,CDK2,,1 µM,94.4%
CNC(=O)c1ccccc1Nc1cc(Nc2ccc(N3CCOCC3)cc2OC)ncc1C(F)(F)F,CDK2,,1 µM,> 50%
CC/C(=N\NC(=O)NCc1cccc(O)c1)c1ccc(O)c(C)c1O,"Cyclin-dependent kinase 2, with cyclin E1 (CDK2, Homo sapiens, UniProt P24941)",,0.1 µM,-16.4%
COc1cc2ncnc(Nc3ccc(Oc4ccccc4)cc3C)c2cc1OC,CDK2 with cyclin A,,1 µM,-14%
CCCS(=O)(=O)Nc1ccc(F)c(C(=O)c2c[nH]c3ncc(-c4ccc(Cl)cc4)cc23)c1F,CDK2 with cyclin A,,1 µM,< 10%
Cn1cncc1C1=CN(c2ncnc3[nH]cnc23)CCS1,CDK2,radiometric,50 nM,12.6%
CSc1nc(C)c(-c2ccnc(Nc3ccc(N4CCOCC4)cc3)c2)[nH]1,CDK2,,10 µM,66.4%
COc1cc(-c2cc(-c3ccc(N4CCNCC4)cc3)cnc2N)cc(OC)c1OC,CDK2 with cyclin A,,1 µM,2%
CN(C)C1CCN(CC#Cc2nn(C3CCCC3)c3nc(NCc4ccccc4)ncc23)C1 (stereo not drawn),CDK2 with cyclin A,FRET,0.1 µM,7%
Cn1cnc(Br)c1C1=CN(c2ncnc3[nH]cnc23)CCS1,CDK2,radiometric,50 nM,20.5%
CN1CC(Oc2cnc(C#N)cc2-c2ccn3nc(NC(=O)C4CC4)cc3c2)C1,"Cyclin-dependent kinase 2, with cyclin E (CDK2, Homo sapiens, UniProt P24941)",,1 µM,-13%
O=C(CSc1nc2nccnc2c(=O)n1CCc1ccccc1)Nc1nccs1,"Cyclin-dependent kinase 2, with cyclin O (CDK2, Homo sapiens, UniProt P24941)",,10 µM,3%
